According to ChEMBL document CHEMBL1811811, “Characterization of anticancer properties of 2,6-diisopropylphenol-docosahexaenoate and analogues in breast cancer cells” (Bioorg Med Chem, 2010):
pIC50: −log10 of the molar value. The source made the active and inactive calls. The rule behind the calls is not given here.

Legend:
[1] = system: MDA-MB-231; assay: Growth inhibition of human MDA-MB-231 cells after 48 hrs by WST1 assay; assay type: functional, cell-based; details: for pIC50: Homo sapiens, MDA-MB-231, 48 h, read-out: IC50
Outline: (§1)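 Cells seeded at 5000/well, grown overnight (18 h) in DMEM complete medium, then switched to DMEM with 2% FBS plus treatment for 48 h at 37 °C, 5% CO2; ethanol vehicle control. WST-1 read at day 0 (baseline, X) and end; growth normalized as (Y−X)/X×100, 100 to 0 = growth inhibition, 0 to −100 = cell death. Mean ± SD, at least four experiments.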

[2] = system: MDA-MB-231; assay: Total growth inhibition of human MDA-MB-231 cells after 48 hrs by WST1 assay; assay type: functional; outline: as §1
[3] = system: MDA-MB-231; assay: Induction of apoptosis in human MDA-MB-231 cells assessed as viable cells at 1 uM after 24 hrs by annexin V/propidium iodide staining based FACS flow cytometry (reference value: 89 +/- 1 %); assay type: functional; details: MDA-MB-231, 24 h, read-out: Activity
[4] = system: MCF7; assay: Cytotoxicity against human MCF7 cells at 25 uM after 48 hrs by WST1 assay; assay type: functional, cell-based; outline: as §1
[5] = system: MCF7; assay: Growth inhibition of human MCF7 cells at 25 uM after 48 hrs by WST1 assay; assay type: functional, cell-based; outline: as §1
[6] = system: MDA-MB-231; assay: Induction of apoptosis in human MDA-MB-231 cells assessed as viable cells at 10 uM after 24 hrs by annexin V/propidium iodide staining based FACS flow cytometry (reference value: 89 +/- 1 %); assay type: functional; details: MDA-MB-231, 24 h, read-out: Activity
[7] = system: MDA-MB-231; assay: Induction of apoptosis in human MDA-MB-231 cells assessed as apoptotic cells at 1 uM after 24 hrs by annexin V/propidium iodide staining based FACS flow cytometry (reference value: 1.8 +/- 0.3 %); assay type: functional
[8] = system: MDA-MB-231; assay: Induction of apoptosis in human MDA-MB-231 cells assessed as apoptotic cells at 10 uM after 24 hrs by annexin V/propidium iodide staining based FACS flow cytometry (reference value: 1.8 +/- 0.3 %); assay type: functional
[9] = system: MDA-MB-231; assay: Induction of apoptosis in human MDA-MB-231 cells assessed as necrotic cells at 1 uM after 24 hrs by annexin V/propidium iodide staining based FACS flow cytometry (reference value: 9.2 +/- 0.8 %); assay type: functional
[10] = system: MDA-MB-231; assay: Induction of apoptosis in human MDA-MB-231 cells assessed as necrotic cells at 10 uM after 24 hrs by annexin V/propidium iodide staining based FACS flow cytometry (reference value: 9.2 +/- 0.8 %); assay type: functional
[11] = system: MDA-MB-361; assay: Growth inhibition of human MDA-MB-361 cells at 25 uM after 48 hrs by WST1 assay; assay type: functional, cell-based; outline: as §1
[12] = system: MDA-MB-361; assay: Cytotoxicity against human MDA-MB-361 cells at 25 uM after 48 hrs by WST1 assay; assay type: functional, cell-based; outline: as §1
[13] = system: AU565; assay: Growth inhibition of human AU565 cells at 25 uM after 48 hrs by WST1 assay; assay type: functional, cell-based; outline: as §1
[14] = system: AU565; assay: Cytotoxicity against human AU565 cells at 25 uM after 48 hrs by WST1 assay; assay type: functional, cell-based; outline: as §1
[15] = system: HMEC; assay: Growth inhibition of human HMEC cells at 25 uM after 48 hrs by WST1 assay; assay type: cell-based; outline: as §1
[16] = system: HMEC; assay: Cytotoxicity against human HMEC cells at 25 uM after 48 hrs by WST1 assay; assay type: cell-based; outline: as §1
[17] = biological target: T1, Histone deacetylase (Homo sapiens) (UniProt Q13547+O15379+Q9UBN7+Q92769+Q9UQL6+Q8WUI4+Q9BY41+Q96DB2+P56524+Q9UKV0+Q969S8); assay: Inhibition of HDAC in human MDA-MB-231 cells up to 25 uM after 2 hrs relative to control; assay type: cell-based
Outline: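 MDA-MB-231 cells treated 2 h at 37 °C in DMEM with 2% FBS with varying concentrations; rinsed in PBS, trypsinized, normalized to 2×10^6 cells/mL in PBS with 0.1% Triton X-100, sonicated on ice. Total (non-specific) HDAC activity measured with a fluorometric kit; trichostatin A used for maximum inhibition to correct non-specific readings. Expressed as % of total HDAC activity versus vehicle.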

[18] = system: MDA-MB-231; assay: Growth inhibition of human MDA-MB-231 cells at 25 uM after 48 hrs by WST1 assay; assay type: functional, cell-based; outline: as §1
[19] = system: MDA-MB-231; assay: Cytotoxicity against human MDA-MB-231 cells at 10 uM after 48 hrs by WST1 assay; assay type: functional, cell-based; outline: as §1
[20] = system: Serum; assay: Stability in human serum at 1 mM incubated for 2 hrs at 37 degC by HPLC; details: 1000 µM
[21] = system: Serum; assay: Stability in mouse serum at 1 mM incubated for 2 hrs at 37 degC by HPLC; details: 1000 µM
[22] = biological target: T1, Histone deacetylase (Homo sapiens); assay: Inhibition of HDAC in human MDA-MB-231 cells after 2 hrs; assay type: cell-based
Outline: (§2)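 Cells exposed 2 h at 37 °C to varying concentrations in DMEM/2% FBS, washed, trypsinized, adjusted to 2×10^6 cells/mL in PBS with 0.1% Triton X-100, and sonicated on ice. Total HDAC activity measured with a fluorometric kit; trichostatin A used as maximum inhibition to correct non-specific signal. Expressed as % of total HDAC activity versus vehicle.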

[23] = biological target: T1, Histone deacetylase (Homo sapiens); assay: Inhibition of HDAC in human MDA-MB-231 cells at 10 to 25 uM after 2 hrs relative to control; assay type: cell-based; outline: as §2

Row | SMILES | growth inhibition (GI) [1] | pIC50 [1] | TGI ([2]; MDA-MB-231, 48 h) [µM] | viability at 1 µM [3] [%] | Activity [4] | growth inhibition (GI) [5] | viability at 10 µM [6] [%] | Activity [7] [%] | Activity [8] [%] | Activity [9] [%] | Activity [10] [%] | growth inhibition (GI) [11] | Activity [12] | growth inhibition (GI) [13] | Activity [14] | Activity [15] | Activity [16] | other results
1 | CC/C=C\C/C=C\C/C=C\C/C=C\C/C=C\C/C=C\CCC(=O)Oc1ccccc1 | inactive | < 4.60 | > 25 |  |  |  |  |  |  |  |  |  |  |  |  |  |  | 
2 | CC/C=C\C/C=C\C/C=C\C/C=C\C/C=C\C/C=C\CCC(=O)Oc1ccc(C(C)C)cc1C(C)C | Dose-dependent effect | 5.14 | 12.6 |  |  |  |  |  |  |  |  |  |  |  |  |  |  | 
3 | CC(C)c1cccc(C(C)C)c1O [PROPOFOL] |  |  |  | 90.9 | inactive | inactive | 88.2 | 2 | 2.4 | 7.1 | 9.4 | inactive | inactive | inactive | inactive | Non-toxic | Non-toxic | inhibition [17]: inactive
4 | CC(C)c1ccccc1O |  |  |  | 93.7 | inactive | inactive | 88.8 | 1.5 | 2.2 | 4.9 | 9 | inactive | inactive | inactive | inactive | Non-toxic | Non-toxic | 
5 | CC/C=C\C/C=C\C/C=C\C/C=C\C/C=C\C/C=C\CCC(=O)Nc1ccccc1C(C)C |  | 5.19 | 8.5 |  |  |  |  |  |  |  |  |  |  |  |  |  |  | 
6 | CC/C=C\C/C=C\C/C=C\C/C=C\C/C=C\C/C=C\CCC(=O)Nc1c(C(C)C)cccc1C(C)C |  | 5.43 | 5.5 |  |  |  |  |  |  |  |  |  |  |  |  |  |  | 
7 | Oc1ccccc1C1CCCCC1 |  |  |  |  |  |  |  |  |  |  |  |  |  |  |  |  |  | growth inhibition (GI) [18]: Active
8 | CC/C=C\C/C=C\C/C=C\C/C=C\C/C=C\C/C=C\CCC(=O)Nc1ccccc1 |  |  |  |  |  |  |  |  |  |  |  |  |  |  |  |  |  | IC50 ([1]; mda-mb-231): Not Active; TGI [2]: inactive
9 | CC/C=C\C/C=C\C/C=C\C/C=C\C/C=C\C/C=C\CCC(=O)Oc1ccccc1C(C)C | Dose-dependent effect | 5.09 | 12.1 | 89.6 | Active | Active | 36.2 | 1.8 | 26.4 | 8.6 | 37.5 | Active | Active | Active | Active | Non-toxic | Non-toxic | Activity [19]: Active; Stability [20]: Stable; Stability [21]: Stable
10 | CC/C=C\C/C=C\C/C=C\C/C=C\C/C=C\C/C=C\CCC(=O)Oc1ccccc1C1CCCCC1 | Dose-dependent effect | 5.08 | 18.7 |  |  |  |  |  |  |  |  |  |  |  |  |  |  | 
11 | CC/C=C\C/C=C\C/C=C\C/C=C\C/C=C\C/C=C\CCC(=O)O [DOCONEXENT] | Dose-dependent effect |  |  | 90.3 |  |  | 87.6 | 2.1 | 1.8 | 7.6 | 10.7 |  |  |  |  |  |  | growth inhibition (GI) [18]: inactive; inhibition [17]: inactive; Stability [20]: Stable; Stability [21]: Stable
12 | CC/C=C\C/C=C\C/C=C\C/C=C\C/C=C\C/C=C\CCC(=O)Oc1c(C(C)C)cccc1C(C)C | Dose-dependent effect | 5.54 | 4.2 | 90.5 | Active | Active | 37.4 | 1.8 | 22.2 | 7.7 | 40.4 | Active | Active | Active | Active | Non-toxic | Non-toxic | Activity [19]: Active; inhibition [22]: Dose-dependent effect; inhibition [23]: 30%; Stability [20]: Stable; Stability [21]: Stable
